Laboratory results taken from ChEMBL document CHEMBL1127749 (J Med Chem, 1994).

Experiments:
[1] = biological target: Muscarinic acetylcholine receptor M2 (Mus musculus) (UniProt Q9ERZ4); assay: In vivo determination of peripheral M2 receptor mediated hypothermia, cholinergic side effect
Rattus norvegicus [2] = organism: Rattus norvegicus; assay: Ratio of binding affinity at [3H]quinuclidinyl benzilate binding on rat brain homogenate to [3H]- Oxotremorine-M binding on rat brain homogenate; type: functional
In short: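 Ago ratio computed as Ki from [³H]QNB binding to whole rat brain homogenate divided by Ki from [³H]oxotremorine-M binding to whole rat brain homogenate.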

[3] = biological target: Muscarinic acetylcholine receptor M2 (Mus musculus) (UniProt Q9ERZ4); assay: In vivo determination of peripheral M2 receptor mediated tremor, cholinergic side effect
[4] = biological target: Muscarinic acetylcholine receptor M2 (Mus musculus) (UniProt Q9ERZ4); assay: In vivo determination of peripheral M2 receptor mediated salivation, cholinergic side effect
Rattus norvegicus [5] = organism: Rattus norvegicus; assay: Ratio of binding affinity at [3H]quinuclidinyl benzilate binding on rat brain stem homogenate to [3H]pirenzepine binding on rat brain homogenate
[6] = biological target: T1, Muscarinic acetylcholine receptor M1 (Rattus norvegicus, UniProt P08482); assay: In vitro binding affinity for muscarinic M1 receptor by displacing [3H]pirenzepine binding on rat brain homogenate.; type: tissue-based
T1 sequence (P08482 whole entry): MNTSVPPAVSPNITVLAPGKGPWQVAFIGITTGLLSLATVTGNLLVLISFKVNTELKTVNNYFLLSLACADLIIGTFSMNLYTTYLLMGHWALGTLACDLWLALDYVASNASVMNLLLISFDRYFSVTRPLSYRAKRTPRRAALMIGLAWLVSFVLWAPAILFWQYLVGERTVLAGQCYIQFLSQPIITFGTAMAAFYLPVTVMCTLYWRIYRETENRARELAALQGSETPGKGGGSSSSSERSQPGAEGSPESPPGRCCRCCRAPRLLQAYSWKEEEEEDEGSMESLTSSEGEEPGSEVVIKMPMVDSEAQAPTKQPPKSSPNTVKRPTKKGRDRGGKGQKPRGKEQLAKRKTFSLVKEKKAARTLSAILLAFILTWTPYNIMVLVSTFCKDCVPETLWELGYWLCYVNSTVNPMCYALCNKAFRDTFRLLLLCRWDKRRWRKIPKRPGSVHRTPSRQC
In short: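 Two complete curves, five test concentrations spanning 3 decades, each in triplicate. IC50 read from hand-drawn log concentration–response curves, converted to Ki by Cheng–Prusoff.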

[7] = biological target: Muscarinic acetylcholine receptor; assay: In vitro binding affinity for muscarinic receptor by displacing [3H]quinuclidinyl benzilate binding on rat brain homogenate; type: tissue-based
In short: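 Two concentration–response curves, five concentrations covering 3 decades, triplicates. IC50 estimated from hand-drawn log concentration–response curves and converted to Ki with Cheng–Prusoff equation.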

[8] = biological target: T1, Muscarinic acetylcholine receptor M1; assay: M1 agonist activity estimated by rat superior cervical ganglion depolarization; type: functional, tissue-based
[9] = biological target: Muscarinic acetylcholine receptor; assay: In vitro binding affinity for muscarinic receptor by displacing [3H]quinuclidinyl benzilate binding on rat brain stem homogenate.; type: tissue-based
In short: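 Two full curves, five test concentrations over 3 decades in triplicate. Hand-drawn log curves gave IC50; Ki by Cheng–Prusoff.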

[10] = biological target: Muscarinic acetylcholine receptor; assay: In vitro binding affinity for muscarinic receptor by displacing [3H]oxotremorine-M binding on rat brain homogenate.; type: tissue-based
In short: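 Duplicate full curves of five drug concentrations over 3 decades, triplicate points. IC50 taken from hand-drawn log curves; Ki via Cheng–Prusoff.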

[11] = biological target: Muscarinic acetylcholine receptor M3 (Cavia porcellus)
[12] = biological target: Muscarinic acetylcholine receptor M2 (Cavia porcellus); assay: M2 agonist activity estimated by depression of isolated guinea pig left atrium
[13] = biological target: T1, Muscarinic acetylcholine receptor M1; assay: In vitro ability to depolarize isolated rat superior cervical ganglion was used to estimate their M1 agonistic effect; type: functional, tissue-based
In short: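 Because the concentration–response curve is biphasic, EC50 is given as equal to or greater than the calculated value. Apparent efficacy (RM) is maximum effect relative to muscarine's maximum on separate ganglia. Values are means of three to seven separate experiments.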

[14] = biological target: T2, Muscarinic acetylcholine receptor M3 (Cavia porcellus, UniProt Q8VH26); assay: In vitro ability to contract isolated guinea pig ileum was used to estimate M3 agonist effect; type: functional, tissue-based
T2 sequence (Q8VH26 whole entry): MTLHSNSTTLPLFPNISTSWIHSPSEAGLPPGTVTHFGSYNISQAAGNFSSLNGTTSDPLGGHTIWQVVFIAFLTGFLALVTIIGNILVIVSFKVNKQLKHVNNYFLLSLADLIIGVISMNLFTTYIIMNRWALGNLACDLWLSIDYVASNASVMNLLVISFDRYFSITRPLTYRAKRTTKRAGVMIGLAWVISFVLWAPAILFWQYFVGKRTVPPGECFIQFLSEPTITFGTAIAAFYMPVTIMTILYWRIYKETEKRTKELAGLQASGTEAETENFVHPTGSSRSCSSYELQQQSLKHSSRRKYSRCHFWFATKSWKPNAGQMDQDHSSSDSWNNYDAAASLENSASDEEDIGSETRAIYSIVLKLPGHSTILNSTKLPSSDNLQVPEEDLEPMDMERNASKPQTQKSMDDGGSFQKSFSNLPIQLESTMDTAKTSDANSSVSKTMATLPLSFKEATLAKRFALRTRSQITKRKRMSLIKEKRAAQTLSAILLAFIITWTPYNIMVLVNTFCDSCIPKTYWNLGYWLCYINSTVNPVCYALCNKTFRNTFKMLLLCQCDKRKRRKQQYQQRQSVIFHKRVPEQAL

[15] = biological target: T2, Muscarinic acetylcholine receptor M3; assay: In vitro ability to contract isolated guinea pig ileum was used to estimate M2/M3 agonist effect; type: functional, tissue-based
[16] = In vitro binding affinity for muscarinic receptor by displacing[ H]Quinuclidinyl benzilate binding on rat brain stem homogenate.; type: tissue-based
In short: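 Rat brainstem homogenate; displacement of [3H]quinuclidinyl benzilate (0.12 nM). Five test concentrations in triplicate spanning 3 decades, two complete curves. IC50 read from hand-drawn log concentration–response curves and converted to Ki by Cheng–Prusoff using KD 9.7 pM from Scatchard analysis.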

[17] = biological target: Muscarinic acetylcholine receptor; assay: In vitro binding affinity for muscarinic receptors by displacing [3H]quinuclidinyl benzilate binding on rat brain stem homogenate.; type: tissue-based
[18] = In vitro binding affinity for muscarinic receptors by displacing [3H]quinuclidinyl benzilate binding on rat brain homogenate; type: tissue-based

SMILES | ED50 [1] [µmol/kg] | Ratio (Rattus norvegicus [2]) | ED50 [3] [µmol/kg] | ED50 [4] [µmol/kg] | Ratio (Rattus norvegicus [5]) | Ki [6] [nM] | Ki [7] [nM] | EC50 [8] [nM] | Ki [9] [nM] | Ki [10] [nM] | EC50 [11] [nM] | EC50 [12] [nM] | EC50 [13] [µM] | EC50 [14] [µM] | EC50 [15] [µM] | Ki [16] [nM] | Ki [17] [nM] | Ki [18] [nM]
C=CCn1ncc(C2CCCNC2)n1 (single isomer, unassigned; (+)) [listing 1 of 2 here] | > 260 | 4.2 | > 260 | > 260 | 1.6 | – | – | – | – | – | – | – | – | – | – | – | – | –
CCn1nnc(C2=CCCN(C)C2)n1 [ALVAMELINE] | > 120 | – | > 120 | > 120 | – | 36 | 430 | ≥ 2000 | 340 | 9.2 | – | – | – | – | – | – | – | –
CN1CCC=C(c2cnn(C)n2)C1 | – | 360 | – | – | 4.5 | 35 | 280 | ≥ 430 | 160 | 0.78 | 130 | – | – | – | – | – | – | –
C#CCn1ncc(C2CCCNC2)n1 (single isomer, unassigned; (+)) | 23 | 44 | 32 | 7 | 0.2 | – | – | – | – | – | – | – | – | – | – | – | – | –
C=CCn1ncc(C2CCCNC2)n1 (single isomer, unassigned; (+)) [listing 2 of 2 here] | – | – | – | – | – | 210 | 190 | > 3400 | 330 | 45 | 4300 | 680 | – | – | – | – | – | –
CCn1nnc(C2=CCCNC2)n1 | – | – | – | – | – | 960 | 1600 | – | 280 | 23 | – | – | ≥ 3.3 | 6.4 | – | – | – | –
C=CCn1ncc(C2CCCNC2)n1 (racemic) [listing 1 of 2 here] | – | – | – | – | – | 100 | 910 | > 2800 | 300 | 25 | – | 1100 | – | – | 4.4 | – | – | –
C=CCn1ncc(C2CCCNC2)n1 (racemic) [listing 2 of 2 here] | > 350 | 36 | > 350 | 320 | 3 | – | – | – | – | – | – | – | – | – | – | – | – | –
C#CCn1ncc(C2CCCNC2)n1 (racemic) | 10 | 130 | 54 | 8.1 | 1.5 | – | – | – | – | – | – | – | – | – | – | – | – | –
CCCCCCCn1nnc(C2=CCCN(C)C2)n1 | – | 1.2 | – | – | 4.3 | 37 | 140 | – | – | 120 | – | – | – | – | – | 160 | – | –
CN1CCC=C(c2nnn(C)n2)C1 | – | 130 | – | – | 0.9 | 250 | 790 | – | 230 | 6.1 | – | – | – | – | – | – | – | –
C[N+](C)(C)CC#CCOC(=O)Nc1cccc(Cl)c1.[Cl-] | > 63 | 28 | > 63 | > 63 | 0.8 | 600 | – | ≥ 3900 | – | 18 | – | – | – | – | 6.5 | – | 460 | 500
C#CCn1ncc(C2=CCCN(C)C2)n1 | – | 26 | – | – | 2.9 | 7.7 | 41 | – | 22 | 1.6 | – | – | – | – | – | – | – | –
CCCCCCCCn1nnc(C2=CCCN(C)C2)n1 | – | 0.5 | – | – | 2.8 | 27 | 38 | – | 75 | 71 | – | – | – | – | – | – | – | –
C=CCn1ncc(C2CCCNC2)n1 (stereo in doubt; (-)-15b) [listing 1 of 2 here] | – | – | – | – | – | 170 | 530 | > 2500 | 310 | 37 | – | 840 | – | – | – | – | – | –
C#CCn1ncc(C2CCCNC2)n1 (stereo in doubt; (-)-15c) | 11 | 35 | 41 | 20 | 0.2 | – | – | – | – | – | – | – | – | – | – | – | – | –
CCN1C(=O)CC2(CCN(C)CC2)C1=O | – | 49 | – | – | 1 | 400 | 690 | ≥ 1100 | 400 | 14 | 430 | 400 | – | – | – | – | – | –
Cn1ncc(C2=CCCNC2)n1 | – | 1700 | – | – | 0.2 | 500 | 570 | – | 90 | 0.34 | – | – | – | – | – | – | – | –
C=Cn1nnc(C2=CCCN(C)C2)n1 | – | 2.5 | – | – | 0.8 | 120 | 230 | – | 90 | 92 | – | – | – | – | – | – | – | –
CCn1ncc(C2=CCCNC2)n1 | – | 78 | – | – | 1.4 | 120 | 290 | ≥ 650 | 170 | 3.7 | 770 | 270 | – | – | – | – | – | –
CCCCCn1nnc(C2=CCCN(C)C2)n1 | – | 8.1 | – | – | 4.2 | 26 | 130 | – | 110 | 16 | – | – | – | – | – | – | – | –
CCCn1ncc(C2=CCCNC2)n1 | – | 44 | – | – | 2.7 | 77 | 270 | – | 210 | 6.1 | – | – | – | – | – | – | – | –
C=CCn1ncc(C2CCCNC2)n1 (stereo in doubt; (-)-15b) [listing 2 of 2 here] | > 130 | 14 | > 130 | > 130 | 1.8 | – | – | – | – | – | – | – | – | – | – | – | – | –
CCCn1ncc(C2=CCCN(C)C2)n1 | – | 18 | – | – | 2.5 | 15 | 47 | – | 38 | 2.6 | – | – | – | – | – | – | – | –
CCn1ncc(C2=CCCN(C)C2)n1 | – | 65 | – | – | 2.5 | 24 | 110 | > 1200 | 61 | 1.7 | 940 | > 51000 | – | – | – | – | – | –
